Source: ChEMBL document CHEMBL1139214, “Lyngbyastatin 4, a dolastatin 13 analogue with elastase and chymotrypsin inhibitory activity from the marine cyanobacterium Lyngbya confervoides” (J Nat Prod, 2007)
The source made the active and inactive calls. The calls are words filed in the database; no cut-off is given here.

How the values were obtained:
[1] = species on record: Sus scrofa; assay: Selectivity for porcine elastase over porcine trypsin
[2] = Selectivity for porcine elastase over human plasmin
[3] = Inhibition of bovine pancreatic alpha chymotrypsin; set-up: species or system Bos taurus
Outline: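 Bovine pancreatic α-chymotrypsin (1 mg/mL enzyme solution) in 50 mM Tris-HCl, 100 mM NaCl, 1 mM CaCl2, pH 7.8. Test solution added, then 2 mM N-succinyl-Gly-Gly-Phe-p-nitroanilide substrate solution. Absorbance increase at 405 nm followed for 30 min. Dose–response analysis, IC50 determined.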

[4] = Selectivity for porcine elastase over bovine thrombin
[5] = species on record: Sus scrofa; assay: Inhibition of porcine pancreatic trypsin upto 30 uM
Outline: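 Porcine pancreatic trypsin (1 mg/mL enzyme solution) in 50 mM Tris-HCl, 100 mM NaCl, 1 mM CaCl2, pH 7.8. Test solution added, then 2 mM Nα-benzoyl-DL-arginine 4-nitroanilide hydrochloride substrate solution. Absorbance increase at 405 nm followed for 30 min. Dose–response analysis.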

[6] = molecular target: Prothrombin (Bos taurus) (UniProt P00735); assay: Inhibition of bovine plasma thrombin upto 30 uM; assay type: cell-free
[7] = molecular target: Plasminogen (Homo sapiens) (UniProt P00747); assay: Inhibition of human plasma plasmin upto 30 uM; assay type: cell-free
Sequence of Plasminogen (Homo sapiens) (P00747 97-580 limits assumed): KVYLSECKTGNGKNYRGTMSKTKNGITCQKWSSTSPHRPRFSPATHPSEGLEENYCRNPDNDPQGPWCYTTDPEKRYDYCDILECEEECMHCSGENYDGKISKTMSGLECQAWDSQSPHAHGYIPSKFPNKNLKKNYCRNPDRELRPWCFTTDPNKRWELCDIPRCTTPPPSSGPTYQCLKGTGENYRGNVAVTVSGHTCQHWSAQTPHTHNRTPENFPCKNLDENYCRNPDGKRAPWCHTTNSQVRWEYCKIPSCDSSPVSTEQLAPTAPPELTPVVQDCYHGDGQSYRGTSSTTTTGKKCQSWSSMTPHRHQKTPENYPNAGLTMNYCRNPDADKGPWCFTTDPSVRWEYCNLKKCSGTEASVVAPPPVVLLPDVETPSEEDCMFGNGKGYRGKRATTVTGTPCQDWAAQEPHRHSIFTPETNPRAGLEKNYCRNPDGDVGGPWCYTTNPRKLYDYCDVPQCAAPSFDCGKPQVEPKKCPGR
Sequence of Plasminogen (Homo sapiens) (P00747 581-810 limits assumed): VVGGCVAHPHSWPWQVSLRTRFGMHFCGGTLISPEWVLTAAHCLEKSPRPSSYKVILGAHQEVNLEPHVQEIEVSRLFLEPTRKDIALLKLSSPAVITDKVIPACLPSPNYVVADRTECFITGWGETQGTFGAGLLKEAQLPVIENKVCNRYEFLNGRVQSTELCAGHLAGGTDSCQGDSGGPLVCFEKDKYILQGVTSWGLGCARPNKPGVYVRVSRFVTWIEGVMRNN

[8] = species on record: Bos taurus; assay: Selectivity for bovine alpha chymotrypsin over bovine thrombin
[9] = Inhibition of porcine pancreatic elastase; set-up: species or system Sus scrofa
Outline: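 Porcine pancreatic elastase (75 µg/mL enzyme solution) preincubated with compound in Tris-HCl, pH 8.0, at 30 °C for 20 min. Then 2 mM N-succinyl-Ala-Ala-Ala-p-nitroanilide substrate solution added. Absorbance increase at 405 nm read over 3–30 min. Dose–response analysis, IC50 determined.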

[10] = Selectivity for bovine alpha chymotrypsin over human plasmin
[11] = Selectivity for bovine alpha chymotrypsin over porcine trypsin

C/C=C1\NC(=O)[C@@H](NC(=O)[C@H](CCc2ccc(O)cc2)NC(=O)[C@H](C)NC(=O)[C@H](O)COS(=O)(=O)O)[C@@H](C)OC(=O)[C@H](C(C)C)NC(=O)[C@H](Cc2ccc(O)cc2)N(C)C(=O)[C@H](Cc2ccccc2)N2C(=O)[C@H](CC[C@H]2O)NC1=O [LYNGBYASTATIN 4]
Selectivity ratio [1]: > 1000
Selectivity ratio [2]: > 1000
IC50 [3]: 300 nM
Selectivity ratio [4]: > 1000
Activity [5]: inactive
Activity [6]: inactive
Activity [7]: inactive
Selectivity ratio [8]: > 100
IC50 [9]: 30 nM
Selectivity ratio [10]: > 100
Selectivity ratio [11]: > 100
